Converted amounts (≈) assume the structure as drawn. The source made the active and inactive calls. The calls are words filed in the database; no cut-off is given here.
How the values were obtained:
Micrococcus luteus [1] = experiment: Antibacterial activity against Micrococcus luteus ATCC 21881 after 24 to 48 hrs by twofold serial dilution method; type: functional
Method in brief: (§1)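 Broth microdilution in Müller–Hinton broth. DMSO stocks at 800 were diluted twofold from 400 down to 6.25. Wells received 10^6 CFU/mL bacterial suspension and were incubated at 36 °C for 24–48 h, with controls. MIC was read per well. Duplicate assays; run only for compounds giving inhibition zones ≥14 mm.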

Aspergillus fumigatus [2] = experiment: Antifungal activity against Aspergillus fumigatus isolate at 1 mg/mL after 7 days by agar diffusion method; type: functional; conditions: 168 h, read-out: Diameter of inhibition zone
Method in brief: (§2)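 Agar disc diffusion: 5 mm sterile paper discs soaked in 1 mg/mL test solution in DMSO were placed on agar seeded with the organism, in triplicate, with a DMSO-only control. Bacterial plates were incubated at 37 °C for 24 h and fungal plates for 7 days. Read-out was the average inhibition-zone diameter in mm. Fungi were clinical isolates.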

Klebsiella pneumoniae [3] = experiment: Antibacterial activity against Klebsiella pneumoniae isolate after 24 to 48 hrs by twofold serial dilution method; type: functional; method in brief: as §1
Staphylococcus aureus [4] = experiment: Antibacterial activity against Staphylococcus aureus ATCC 6538 at 1 mg/mL after 24 hrs by agar diffusion method; type: functional; conditions: ATCC 6538, 24 h, read-out: Diameter of inhibition zone; method in brief: as §2
Aspergillus fumigatus [5] = experiment: Antifungal activity against Aspergillus fumigatus isolate after 72 hrs by twofold serial dilution method; type: functional
Pseudomonas aeruginosa [6] = experiment: Antibacterial activity against Pseudomonas aeruginosa ATCC 27853 after 24 to 48 hrs by twofold serial dilution method; type: functional; method in brief: as §1
Bacillus subtilis [7] = experiment: Antibacterial activity against Bacillus subtilis NRRL B-14819 after 24 to 48 hrs by twofold serial dilution method; type: functional; method in brief: as §1
Trichophyton rubrum = experiment: Antifungal activity against Trichophyton rubrum isolate after 72 hrs by twofold serial dilution method; type: functional, organism-based
Klebsiella pneumoniae [8] = experiment: Antibacterial activity against Klebsiella pneumoniae isolate at 1 mg/mL after 24 hrs by agar diffusion method; type: functional; conditions: read-out: Diameter of inhibition zone; method in brief: as §2
Micrococcus luteus [9] = experiment: Antibacterial activity against Micrococcus luteus ATCC 21881 at 1 mg/mL after 24 hrs by agar diffusion method; type: functional; conditions: ATCC 21881, 24 h, read-out: Diameter of inhibition zone; method in brief: as §2
Pichia kudriavzevii = experiment: Antifungal activity against Candida krusei isolate after 72 hrs by twofold serial dilution method; type: functional, organism-based
Aspergillus niger = experiment: Antifungal activity against Aspergillus niger isolate after 72 hrs by twofold serial dilution method; type: functional, organism-based
Candida albicans [10] = experiment: Antifungal activity against Candida albicans isolate after 72 hrs by twofold serial dilution method; type: functional
Escherichia coli [11] = experiment: Antibacterial activity against Escherichia coli ATCC 25922 at 1 mg/mL after 24 hrs by agar diffusion method; type: functional; conditions: ATCC 25922, 24 h, read-out: Diameter of inhibition zone; method in brief: as §2
Escherichia coli [12] = experiment: Antibacterial activity against Escherichia coli ATCC 25922 after 24 to 48 hrs by twofold serial dilution method; type: functional; method in brief: as §1
Bacillus subtilis [13] = experiment: Antibacterial activity against Bacillus subtilis NRRL B-14819 at 1 mg/mL after 24 hrs by agar diffusion method; type: functional; conditions: read-out: Diameter of inhibition zone; method in brief: as §2
Pseudomonas aeruginosa [14] = experiment: Antibacterial activity against Pseudomonas aeruginosa ATCC 27853 at 1 mg/mL after 24 hrs by agar diffusion method; type: functional; conditions: ATCC 27853, 24 h, read-out: Diameter of inhibition zone; method in brief: as §2
Staphylococcus aureus [15] = experiment: Antibacterial activity against Staphylococcus aureus ATCC 6538 after 24 to 48 hrs by twofold serial dilution method; type: functional; method in brief: as §1
Candida albicans [16] = experiment: Antifungal activity against Candida albicans isolate at 1 mg/mL after 7 days by twofold serial dilution method; type: functional; conditions: 168 h, read-out: Diameter of inhibition zone
Mus musculus [17] = experiment: Anticonvulsant activity in Wister albino mouse assessed as protection against subcutaneous metrazole-induced seizures at 100 mg/kg, ip administered 30 mins before metrazole challenge measured after 30 mins; type: functional; conditions: route intraperitoneal
Method in brief: (§3)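 Wistar albino mice, either sex, 25–30 g, 3 months old, in groups of six. Compounds in DMSO were given ip at 30, 100 or 300 mg/kg; vehicle-only controls. After 30 min, metrazole 100 mg/kg in DMSO was injected sc at the posterior midline. Protection meant absence of any clonic spasm lasting ≥5 s; scored as protected/tested.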

Candida tropicalis = experiment: Antifungal activity against Candida tropicalis isolate after 72 hrs by twofold serial dilution method; type: functional, organism-based
Mus musculus [18] = experiment: Anticonvulsant activity in Wister albino mouse assessed as protection against maximal electroshock-induced seizures at 100 mg/kg, ip administered 30 mins before metrazole challenge measured after 30 mins; type: functional; conditions: route intraperitoneal
Mus musculus [19] = experiment: Anticonvulsant activity in Wister albino mouse assessed as protection against subcutaneous metrazole-induced seizures at 300 mg/kg, ip administered 30 mins before metrazole challenge measured after 30 mins; type: functional; method in brief: as §3
Mus musculus [20] = experiment: Anticonvulsant activity in Wister albino mouse assessed as protection against subcutaneous metrazole-induced seizures at 30 mg/kg, ip administered 30 mins before metrazole challenge measured after 30 mins; type: functional; method in brief: as §3

Structure (SMILES)	MIC (Micrococcus luteus [1]) [µg/mL]	MIC (Klebsiella pneumoniae [3]) [µg/mL]	MIC (Aspergillus fumigatus [5]) [µg/mL]	MIC (Pseudomonas aeruginosa [6]) [µg/mL]	MIC (Bacillus subtilis [7]) [µg/mL]	MIC (Candida albicans [10]) [µg/mL]	MIC (Escherichia coli [12]) [µg/mL]	MIC (Staphylococcus aureus [15]) [µg/mL]	zone of inhibition at 1000 µg/mL (Aspergillus fumigatus [2]) [mm]	zone of inhibition at 1000 µg/mL (Staphylococcus aureus [4]) [mm]	Activity (Trichophyton rubrum)	zone of inhibition at 1000 µg/mL (Klebsiella pneumoniae [8]) [mm]	zone of inhibition at 1000 µg/mL (Micrococcus luteus [9]) [mm]	Activity (Pichia kudriavzevii)	Activity (Aspergillus niger)	zone of inhibition at 1000 µg/mL (Escherichia coli [11]) [mm]	zone of inhibition at 1000 µg/mL (Bacillus subtilis [13]) [mm]	zone of inhibition at 1000 µg/mL (Pseudomonas aeruginosa [14]) [mm]	zone of inhibition at 1000 µg/mL (Candida albicans [16]) [mm]	Activity (Candida tropicalis)	further results
Clc1ccc(C2Cn3nnnc3Cc3ccccc32)cc1 (stereo not drawn)	≥ 200	≥ 200	25 (≈ 84.2 µM)	≥ 200	≥ 200	≥ 200	50 (≈ 168 µM)	50 (≈ 168 µM)	≥ 14	≥ 14	inactive	≥ 14	≥ 14	inactive	inactive	≥ 14	≥ 14	≥ 14	≥ 14	inactive	Activity (Mus musculus [17]): 0%; Activity (Mus musculus [18]): 33%
OC(Cn1nnnc1Cc1ccccc1)c1ccc(Cl)cc1 (stereo not drawn)																					Activity (Mus musculus [19]): 50%; Activity (Mus musculus [17]): 100%; Activity (Mus musculus [20]): 0%; Activity (Mus musculus [18]): 67%
Sc1nnc(COC(Cn2nnc(-c3ccccc3)n2)c2ccc(Cl)cc2)n1-c1ccccc1 (stereo not drawn)	50 (≈ 102 µM)	50 (≈ 102 µM)		100 (≈ 204 µM)	50 (≈ 102 µM)		50 (≈ 102 µM)	12.5 (≈ 25.5 µM)	≥ 14	≥ 14	inactive	≥ 14	≥ 14	inactive	inactive	≥ 14	≥ 14	≥ 14	≥ 14	inactive	Activity (Mus musculus [17]): 33%; Activity (Mus musculus [18]): 33%
Clc1ccc(C(Cn2nnnc2Cc2ccccc2)OCc2nnc(Nc3ccccc3)o2)cc1 (stereo not drawn)	≥ 200	≥ 200	≥ 200	≥ 200	50 (≈ 102 µM)	25 (≈ 51.2 µM)	50 (≈ 102 µM)	25 (≈ 51.2 µM)	≥ 14	≥ 14	inactive	≥ 14	≥ 14	inactive	inactive	≥ 14	≥ 14	≥ 14	≥ 14	inactive	

Second part, led by results:

MIC (Micrococcus luteus [1]) [µg/mL]	MIC (Klebsiella pneumoniae [3]) [µg/mL]	MIC (Aspergillus fumigatus [5]) [µg/mL]	MIC (Pseudomonas aeruginosa [6]) [µg/mL]	MIC (Bacillus subtilis [7]) [µg/mL]	MIC (Candida albicans [10]) [µg/mL]	MIC (Escherichia coli [12]) [µg/mL]	MIC (Staphylococcus aureus [15]) [µg/mL]	Structure (SMILES)	zone of inhibition at 1000 µg/mL (Aspergillus fumigatus [2]) [mm]	zone of inhibition at 1000 µg/mL (Staphylococcus aureus [4]) [mm]	Activity (Trichophyton rubrum)	zone of inhibition at 1000 µg/mL (Klebsiella pneumoniae [8]) [mm]	zone of inhibition at 1000 µg/mL (Micrococcus luteus [9]) [mm]	Activity (Pichia kudriavzevii)	Activity (Aspergillus niger)	zone of inhibition at 1000 µg/mL (Escherichia coli [11]) [mm]	zone of inhibition at 1000 µg/mL (Bacillus subtilis [13]) [mm]	zone of inhibition at 1000 µg/mL (Pseudomonas aeruginosa [14]) [mm]	zone of inhibition at 1000 µg/mL (Candida albicans [16]) [mm]	Activity (Candida tropicalis)	further results
100 (≈ 186 µM)	≥ 200	≥ 200	≥ 200	50 (≈ 92.9 µM)	25 (≈ 46.4 µM)	50 (≈ 92.9 µM)	25 (≈ 46.4 µM)	Sc1nnc(COC(Cn2nnnc2Cc2ccccc2)c2ccc(Cl)cc2)n1-c1ccc(Cl)cc1 (stereo not drawn)	≥ 14	≥ 14	inactive	≥ 14	≥ 14	inactive	inactive	≥ 14	≥ 14	≥ 14	≥ 14	inactive	
50 (≈ 121 µM)	100 (≈ 241 µM)		50 (≈ 121 µM)	25 (≈ 60.3 µM)		25 (≈ 60.3 µM)	6.25 (≈ 15.1 µM)	Sc1nnc(COC(Cn2nnc(-c3ccccc3)n2)c2ccc(Cl)cc2)o1 (stereo not drawn)	≥ 14	≥ 14	inactive	≥ 14	≥ 14	inactive	inactive	≥ 14	≥ 14	≥ 14	≥ 14	inactive	Activity (Mus musculus [17]): 33%; Activity (Mus musculus [18]): 0%
		12.5 (≈ 36.2 µM)			6.25 (≈ 18.1 µM)			Clc1ccccc1C(c1ccccc1)(c1ccccc1)n1ccnc1 [CLOTRIMAZOLE]													

From ChEMBL document CHEMBL1152796, “Azole antimicrobial pharmacophore-based tetrazoles: synthesis and biological evaluation as potential antimicrobial and anticonvulsant agents” (Bioorg Med Chem, 2009)
